Assay results: ChEMBL document CHEMBL4354868, “6-Arylmethylidene Penicillin-Based Sulfone Inhibitors for Repurposing Antibiotic Efficiency in Priority Pathogens” (J Med Chem, 2020)
In brackets after ≈: the same amount, converted by molar mass. Activity calls are given as the source filed them. No cut-off for these calls is given here.

Legend:
Klebsiella pneumoniae [1] = test: Binding affinity to OXA-48 in Klebsiella pneumoniae assessed as ezyme-compound adduct formation from loss of catechol group with increase in mass at 1:100 ezyme-compound ratio using nitrocefin as substrate at pH 7 and 25 degree C by MALDI-TOF MS analysis
In short: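 OXA-48 from K. pneumoniae incubated with ligand at 1:100 enzyme/inhibitor molar ratio in 50 mM Tris-HCl, 150 mM NaCl, 1 mM EDTA pH 7.0, 25 °C, 30 min; activity followed on aliquots by nitrocefin hydrolysis (482 nm) in phosphate/bicarbonate pH 7.4; samples then washed with 5 mM ammonium bicarbonate by ultrafiltration, freeze-dried, analysed by MALDI-TOF; triplicate.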

[2] = Inhibition of carbapenem-resistant Acinetobacter baumannii ATCC 17978 OXA-24/40 expressed in Escherichia coli BL21 using nitrocefin as substrate measured after 15 mins by spectrophotometry analysis
[3] = tested on: Acinetobacter baumannii ATCC 17978; test: Inhibition of carbapenem-resistant Acinetobacter baumannii ATCC 17978 OXA-24/40 expressed in Escherichia coli BL21 assessed as inactivation rate constant using nitrocefin as substrate measured after 15 mins by spectrophotometry analysis
[4] = tested on: Acinetobacter baumannii ATCC 17978; test: Inhibition of Acinetobacter baumannii ATCC 17978 OXA-24/40 expressed in Escherichia coli BL21 assessed as ratio of Kinact/Ki using nitrocefin as substrate measured after 15 mins by spectrophotometry analysis
[5] = tested on: Acinetobacter baumannii ATCC 17978; test: Binding affinity to OXA-24/40 in carbapenem-resistant Acinetobacter baumannii ATCC 17978 assessed as ezyme-compound adduct formation from loss of catechol group with increase in mass at 1:100 ezyme-compound ratio using nitrocefin as substrate at pH 7 and 25 degree C by MALDI-TOF MS analysis
In short: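 OXA-24/40 (from a 0.9 mg mL-1 stock) was incubated with ligand at a 1:100 enzyme/inhibitor molar ratio in 50 mM Tris-HCl, 150 mM NaCl, 1 mM EDTA, pH 7.0, 25 °C, for 30 min. Activity was followed by nitrocefin hydrolysis at 482 nm. Samples were then washed and concentrated with 5 mM ammonium bicarbonate, freeze-dried, and analysed by MALDI-TOF for the covalent adduct mass shift, in triplicate.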

[6] = target: Beta-lactamase OXA-23 (Acinetobacter baumannii) (UniProt Q9L4P2); test: Inhibition of OXA-23 in carbapenem-resistant Acinetobacter baumannii ATCC 17978 transfected with pET-RA-KmR plasmid encoding rifampicin and kanamycin resistance assessed as potentiation of imipenem-induced antibacterial activity by measuring imipenem MIC at 16 ug/mL in Mueller-Hinton broth by CLSI protocol based method (reference value: 8 ug/mL)
In short: (§1)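 MIC of the reporter antibiotic measured by CLSI broth microdilution in Mueller-Hinton II broth, with and without inhibitor at 16 µg mL-1. Reporters were ampicillin for class A (TEM-1, CTX-M-2), ceftazidime for class C (CMY-2, DHA-1) and imipenem for class D (OXA-23, OXA-24/40, OXA-48). MIC is the lowest concentration with no visible growth, mean of three independent replicates. Strains were grown in LB at 37 °C, with kanamycin or ampicillin at 50 mg L-1 where needed.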

[7] = tested on: Acinetobacter baumannii ATCC 17978; test: Inhibition of OXA-24/40 in carbapenem-resistant Acinetobacter baumannii ATCC 17978 transfected with pET-RA-KmR plasmid encoding rifampicin and kanamycin resistance assessed as potentiation of imipenem-induced antibacterial activity by measuring imipenem MIC at 16 ug/mL in Mueller-Hinton broth by CLSI protocol based method (reference value: 64 ug/mL); in short: as §1
Klebsiella pneumoniae [8] = test: Inhibition of OXA-48 in beta-lactam-resistant Klebsiella pneumoniae assessed as potentiation of imipenem-induced antibacterial activity by measuring imipenem MIC at 16 ug/mL in Mueller-Hinton broth by CLSI protocol based method (reference value: 64 ug/mL); in short: as §1
[9] = target: Beta-lactamase TEM-1 (Escherichia coli) (UniProt Q4GY26); test: Inhibition of TEM-1 in penicillin-resistant Escherichia coli TG1 transfected with pBGS18 plasmid encoding replication origin and kanamycin resistance assessed as potentiation of ampicillin-induced antibacterial activity by measuring ampicillin MIC at 16 ug/mL in Mueller-Hinton broth by CLSI protocol based method (Rvb > 1024 ug/mL); in short: as §1
Escherichia coli [10] = test: Inhibition of CTX-M2 in beta-lactam-resistant Escherichia coli TG1 transfected with pBGS18 plasmid encoding replication origin and kanamycin resistance assessed as potentiation of ampicillin-induced antibacterial activity by measuring ampicillin MIC at 16 ug/mL in Mueller-Hinton broth by CLSI protocol based method (Rvb > 1024 ug/mL); in short: as §1
Escherichia coli [11] = test: Inhibition of CMY-2 in beta-lactam-resistant Escherichia coli TG1 transfected with pBGS18 plasmid encoding replication origin and kanamycin resistance assessed as potentiation of ceftazidime-induced antibacterial activity by measuring ceftazidime MIC at 16 ug/mL in Mueller-Hinton broth by CLSI protocol based method (reference value: 32 ug/mL); in short: as §1
Escherichia coli [12] = test: Inhibition of DHA-1 in beta-lactam-resistant Escherichia coli TG1 transfected with pBGS18 plasmid encoding replication origin and kanamycin resistance assessed as potentiation of ceftazidime-induced antibacterial activity by measuring ceftazidime MIC at 16 ug/mL in Mueller-Hinton broth by CLSI protocol based method (reference value: 32 ug/mL); in short: as §1
Escherichia coli [13] = test: Inhibition of CTX-M2 in beta-lactam-resistant Escherichia coli TG1 transfected with pBGS18 plasmid encoding replication origin and kanamycin resistance assessed as potentiation of ampicillin-induced antibacterial activity by measuring fold reduction in ampicillin MIC at 16 ug/mL in Mueller-Hinton broth by CLSI protocol based method relative to ampicillin MIC alone; in short: as §1
Acinetobacter baumannii = test: Antibacterial activity against wild type carbapenem-susceptible Acinetobacter baumannii ATCC 17978 in Mueller-Hinton broth by CLSI protocol based method; format: functional
In short: (§2)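 Broth microdilution MIC in Mueller-Hinton II broth following CLSI. Strains were grown in LB broth or on LB agar at 37 °C and stored at -80 °C in LB with 15% glycerol. MIC is the lowest concentration with no visible growth, given as the mean of three independent replicates.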

Klebsiella pneumoniae [14] = test: Antibacterial activity against wild type beta-lactam-resistant Klebsiella pneumoniae in Mueller-Hinton broth by CLSI protocol based method; format: functional; in short: as §2
Escherichia coli [15] = test: Antibacterial activity against wild type Escherichia coli TG1 in Mueller-Hinton broth by CLSI protocol based method; format: functional; in short: as §2
[16] = tested on: Acinetobacter baumannii ATCC 17978; test: Inhibition of carbapenem-resistant Acinetobacter baumannii ATCC 17978 OXA-24/40 expressed in Escherichia coli BL21 assessed as ratio of Kinact/Ki using nitrocefin as substrate measured after 15 mins by spectrophotometry analysis relative to parent compound
[17] = tested on: Acinetobacter baumannii ATCC 17978; test: Inhibition of carbapenem-resistant Acinetobacter baumannii ATCC 17978 OXA-24/40 expressed in Escherichia coli BL21 using nitrocefin as substrate measured after 15 mins by spectrophotometry analysis relative to parent compound
[18] = Drug metabolism assessed as centered band formation at 295 nm leading to conjugate imine intermediate formation at 25 degree C measured up to 2 mins for 15 mins in presence of sodium methoxide by UV-Vis spectroscopy
In short: (§3)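 Methanolysis followed after adding 1 equivalent NaOMe (1 M in MeOH) at 25 °C over 15 min; UV-Vis spectra scanned 600–200 nm, 2.0 nm bandwidth, 1 cm cell, collected at 0.5, 1.0, 1.5 and 2.0 min; mixture afterwards checked by HPLC-MS.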

[19] = Drug metabolism assessed as decrease in centered band formation at 253 nm leading to -indolizine skeleton formation at 25 degree C measured up to 2 mins for 15 mins in presence of sodium methoxide by UV-Vis spectroscopy; in short: as §3
[20] = Drug metabolism assessed as decrease in centered band formation at 408 nm leading to -indolizine skeleton formation at 25 degree C measured up to 2 mins for 15 mins in presence of sodium methoxide by UV-Vis spectroscopy; in short: as §3

SMILES | Activity (Klebsiella pneumoniae [1]) | Ki [2] | Kinact [3] | Ratio [4] | MIC [6] | MIC [7] | MIC (Klebsiella pneumoniae [8]) | MIC [9] | MIC (Escherichia coli [10]) | MIC (Escherichia coli [11]) | MIC (Escherichia coli [12]) | Ratio (Escherichia coli [13]) | further results
C[C@]1(COC(=O)Cc2ccc(O)c(O)c2)[C@H](C(=O)O)N2C(=O)/C(=C/c3nccc4ccsc34)[C@H]2S1(=O)=O | Active | 0.247 µM | 11 ms-1 | 47600 M⁻¹ s⁻¹ | 2 mg/L | 8 mg/L | 64 mg/L | 2 mg/L | 256 mg/L | < 0.25 mg/L | < 0.25 mg/L |  | Activity [5]: Active
Cn1cc(-c2ccnc(/C=C3/C(=O)N4[C@@H](C(=O)O)[C@](C)(COC(=O)Cc5ccc(O)c(O)c5)S(=O)(=O)[C@H]34)c2)cn1 | Active | 0.217 µM | 24 ms-1 | 110000 M⁻¹ s⁻¹ | 1 mg/L | 1 mg/L | 8 mg/L | 2 mg/L | 16 mg/L | < 0.25 mg/L | < 0.25 mg/L | 64 | 
C[C@@H](O)[C@H]1C(=O)N2C(C(=O)O)=C(SCCNC=N)C[C@H]12 [IMIPENEM ANHYDROUS] |  |  |  |  |  |  |  |  |  |  |  |  | MIC (Acinetobacter baumannii): 0.5 mg/L (≈ 1.67 µM); MIC (Klebsiella pneumoniae [14]): 0.5 mg/L (≈ 1.67 µM)
CC(C)(O/N=C(\C(=O)N[C@@H]1C(=O)N2C(C(=O)[O-])=C(C[n+]3ccccc3)CS[C@H]12)c1csc(N)n1)C(=O)O [CEFTAZIDIME] |  |  |  |  |  |  |  |  |  |  |  |  | MIC (Escherichia coli [15]): ≤ 0.25 mg/L
O=C(NC1CCNCC1)[C@@H]1CC[C@@H]2CN1C(=O)N2OS(=O)(=O)O |  |  |  |  | 8 mg/L | 64 mg/L | 8 mg/L | 4 mg/L | 16 mg/L | < 0.25 mg/L | < 0.25 mg/L | 64 | 
C[C@]1(COC(=O)Cc2ccc(O)c(O)c2)[C@H](C(=O)O)N2C(=O)/C(=C/c3ccc(F)cn3)[C@H]2S1(=O)=O | Active | 0.495 µM | 25 ms-1 | 48900 M⁻¹ s⁻¹ | 1 mg/L | 1 mg/L | 4 mg/L | 2 mg/L | 32 mg/L | < 0.25 mg/L | < 0.25 mg/L |  | Activity [5]: Active
C[C@]1(COC(=O)Cc2ccc(O)c(O)c2)[C@H](C(=O)O)N2C(=O)/C(=C/c3cc(Br)ccn3)[C@H]2S1(=O)=O | Active | 0.14 µM | 22 ms-1 | 159000 M⁻¹ s⁻¹ | 1 mg/L | 1 mg/L | 4 mg/L | 2 mg/L | 16 mg/L | < 0.25 mg/L | < 0.25 mg/L | 64 | Ratio [16]: 1.6; Ratio Ki [17]: 2; Drug metabolism [18]: Metabolite detected; Drug metabolism [19]: Metabolite detected; Drug metabolism [20]: Metabolite detected; Activity [5]: Active
COc1ccnc(/C=C2/C(=O)N3[C@@H](C(=O)O)[C@](C)(COC(=O)Cc4ccc(O)c(O)c4)S(=O)(=O)[C@H]23)c1OC | Active | 0.276 µM | 24 ms-1 | 83200 M⁻¹ s⁻¹ | 4 mg/L | 8 mg/L | 64 mg/L | 2 mg/L | 256 mg/L | < 0.25 mg/L | < 0.25 mg/L |  | 
C[C@]1(COC(=O)Cc2ccc(O)c(O)c2)[C@H](C(=O)O)N2C(=O)/C(=C/c3cc4ccccc4cn3)[C@H]2S1(=O)=O | Active |  |  |  | 2 mg/L | 2 mg/L | 8 mg/L | 4 mg/L | 256 mg/L | 2 mg/L | 2 mg/L |  | 
NC(=O)[C@@H]1CC[C@@H]2CN1C(=O)N2OS(=O)(=O)[O-].[Na+] [AVIBACTAM SODIUM] |  |  |  |  | 4 mg/L | 16 mg/L |  |  |  |  |  |  | MIC (Acinetobacter baumannii): 0.5 mg/L; MIC (Klebsiella pneumoniae [14]): 0.5 mg/L; MIC (Escherichia coli [15]): 2 mg/L
C[C@]1(COC(=O)Cc2ccc(O)c(O)c2)[C@H](C(=O)O)N2C(=O)/C(=C/c3ccccn3)[C@H]2S1(=O)=O |  | 0.234 µM | 22 ms-1 | 98200 M⁻¹ s⁻¹ | 0.5 mg/L | 0.5 mg/L | 4 mg/L | 2 mg/L | 16 mg/L | < 0.25 mg/L | < 0.25 mg/L | 64 | 
